According to ChEMBL document CHEMBL4406800, “Discovery of Potent Protease-Activated Receptor 4 Antagonists with in Vivo Antithrombotic Efficacy” (J Med Chem, 2019):

Assays:
[1] = Half life in monkey liver microsomes; assay type: ADME, Macaca mulatta, Microsome; details: rhesus monkey
[2] = biological target: T1, Proteinase-activated receptor 1 (Homo sapiens, UniProt P25116); experiment: Antagonist activity at PAR1 in human platelet rich plasma assessed as inhibition of SFFLRR-induced platelet aggregation preincubated for 5 mins followed by SFFLRR addition
T1 sequence (P25116 whole entry): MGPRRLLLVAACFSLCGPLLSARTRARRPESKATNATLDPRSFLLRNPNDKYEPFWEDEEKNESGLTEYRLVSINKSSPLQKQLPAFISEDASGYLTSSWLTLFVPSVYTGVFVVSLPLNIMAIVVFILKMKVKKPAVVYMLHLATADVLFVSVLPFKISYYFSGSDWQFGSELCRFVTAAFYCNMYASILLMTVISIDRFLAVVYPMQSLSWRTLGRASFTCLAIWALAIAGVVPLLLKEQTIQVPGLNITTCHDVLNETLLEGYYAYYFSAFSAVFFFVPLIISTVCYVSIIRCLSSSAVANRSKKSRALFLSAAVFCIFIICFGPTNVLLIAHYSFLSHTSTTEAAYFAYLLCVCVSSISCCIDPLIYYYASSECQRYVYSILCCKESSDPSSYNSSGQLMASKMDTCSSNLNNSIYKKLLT

[3] = Clearance in monkey at 2 mg/kg, po or 0.5 mg/kg, iv administered as infusion for 10 mins; assay type: ADME, organism-based, Macaca mulatta; details: rhesus monkey, in vivo
Method in brief: (§1)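 Dog and monkey dosing: iv 0.5 mpk as a 10 min infusion in PEG400 at 0.8 ml/kg. po 2 mpk in 40/60 TPGS/PEG400 at 0.5 mL/kg.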

[4] = Protein binding in dog plasma; assay type: ADME, cell-free, Canis lupus familiaris; details: read-out: PPB
hERG (KCNH2) = hERG (KCNH2) (Homo sapiens, UniProt Q12809); experiment: Inhibition of human ERG at 10 uM by patch clamp method
Sequence of hERG (KCNH2) (Q12809 whole entry, the tested form may be a part): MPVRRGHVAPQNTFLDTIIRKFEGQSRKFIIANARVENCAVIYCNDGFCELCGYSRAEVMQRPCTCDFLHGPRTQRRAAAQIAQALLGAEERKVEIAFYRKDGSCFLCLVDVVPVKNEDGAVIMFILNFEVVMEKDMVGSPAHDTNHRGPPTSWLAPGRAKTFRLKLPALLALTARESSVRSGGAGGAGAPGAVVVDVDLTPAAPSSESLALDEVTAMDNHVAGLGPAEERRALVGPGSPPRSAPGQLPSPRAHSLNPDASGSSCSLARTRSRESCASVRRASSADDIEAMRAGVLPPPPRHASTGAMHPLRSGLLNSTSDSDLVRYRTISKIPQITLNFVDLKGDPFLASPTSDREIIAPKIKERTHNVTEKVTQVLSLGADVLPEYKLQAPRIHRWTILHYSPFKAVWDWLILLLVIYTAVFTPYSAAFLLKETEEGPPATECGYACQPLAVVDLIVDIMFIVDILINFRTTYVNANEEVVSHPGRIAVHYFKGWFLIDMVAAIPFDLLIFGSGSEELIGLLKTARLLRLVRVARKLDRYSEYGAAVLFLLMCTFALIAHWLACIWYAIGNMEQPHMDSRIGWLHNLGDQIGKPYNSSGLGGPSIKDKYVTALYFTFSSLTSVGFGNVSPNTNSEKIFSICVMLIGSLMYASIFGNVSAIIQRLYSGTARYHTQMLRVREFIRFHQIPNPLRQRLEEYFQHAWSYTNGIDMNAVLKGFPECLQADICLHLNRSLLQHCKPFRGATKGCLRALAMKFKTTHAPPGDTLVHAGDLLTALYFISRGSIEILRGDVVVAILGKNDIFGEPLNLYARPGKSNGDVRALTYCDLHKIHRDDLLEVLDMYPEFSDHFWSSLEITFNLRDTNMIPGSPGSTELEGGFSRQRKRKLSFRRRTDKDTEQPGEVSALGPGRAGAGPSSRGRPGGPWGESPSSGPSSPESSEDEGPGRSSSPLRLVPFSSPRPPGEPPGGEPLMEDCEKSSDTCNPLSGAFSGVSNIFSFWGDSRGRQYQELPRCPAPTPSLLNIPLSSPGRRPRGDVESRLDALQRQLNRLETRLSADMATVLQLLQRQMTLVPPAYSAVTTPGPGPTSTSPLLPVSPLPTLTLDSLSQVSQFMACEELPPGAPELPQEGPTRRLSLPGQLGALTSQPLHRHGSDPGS

[5] = Half life in dog at 2 mg/kg, po or 0.5 mg/kg, iv administered as infusion for 10 mins; assay type: ADME, organism-based, Canis lupus familiaris; details: in vivo; method in brief: as §1
[6] = Clearance in dog at 2 mg/kg, po or 0.5 mg/kg, iv administered as infusion for 10 mins; assay type: ADME, organism-based, Canis lupus familiaris; details: in vivo; method in brief: as §1
[7] = Protein binding in monkey plasma; assay type: ADME, cell-free, Macaca mulatta; details: rhesus monkey, read-out: PPB
[8] = Stability in rat liver microsomes assessed as parent compound remaining measured after 10 mins; assay type: ADME, Microsome; details: read-out: Stability
[9] = Protein binding in rat plasma; assay type: ADME, cell-free; details: read-out: PPB (converted)
[10] = Clearance in rat at 2 mg/kg, po or 0.5 mg/kg, iv administered as infusion for 10 mins; assay type: ADME, organism-based; details: in vivo
[11] = Oral bioavailability in dog at 2 mg/kg; assay type: ADME, organism-based, Canis lupus familiaris; details: in vivo; method in brief: as §1
[12] = Stability in human liver microsomes assessed as parent compound remaining measured after 10 mins; assay type: ADME, Microsome; details: liver microsomes, read-out: Stability
Cynomolgus monkey [13] = experiment: Antithrombotic activity in cynomolgus monkey electrolytic carotid artery thrombosis assessed as reduction in thrombus weight at 10 mg/kg, po administered via gavage measured after 1.5 hrs relative to control; assay type: functional, Macaca fascicularis; set-up: scale not given: the % may be the effect or the level left
Method in brief: (§2)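 Monkeys retired from earlier studies after a washout of at least 4 weeks, randomized to vehicle (n=8) or 0.4, 2 or 10 mg/kg (n=7 each). Dosed by oral gavage in 40/60 w/w TPGS/PEG400 at 2 ml/kg. Anesthetized and surgically prepared 1.5 h post-dose. Thrombosis and bleeding time measured in the same animal.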

[14] = Half life in rat at 2 mg/kg, po or 0.5 mg/kg, iv administered as infusion for 10 mins; assay type: ADME, organism-based; details: in vivo
Cynomolgus monkey [15] = experiment: Antithrombotic activity in cynomolgus monkey electrolytic carotid artery thrombosis assessed as reduction in thrombus weight administered via oral gavage measured after 1.5 hrs; assay type: functional, organism-based; details: Macaca fascicularis; method in brief: as §2
[16] = Half life in dog liver microsomes; assay type: ADME, Canis lupus familiaris, Microsome
[17] = Toxicity in cynomolgus monkey assessed as prolongation of kidney bleeding time at 10 mg/kg, po administered via gavage measured up to 20 mins; assay type: organism-based, Macaca fascicularis; details: in vivo
Method in brief: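 Oral gavage at 10 mg/kg or vehicle (40/60 w/w TPGS/PEG400, 2 ml/kg) to monkeys, anesthetized 1.5 h later. Bleeding time taken by renal cortex incision: time until bleeding stopped with no re-bleeding for 30 s, monitored up to 20 min, done in triplicate.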

[18] = biological target: T2, Nuclear receptor subfamily 1 group I member 2 (Homo sapiens, UniProt O75469); experiment: Activation of human PXR; assay type: ADME
T2 sequence (O75469 whole entry): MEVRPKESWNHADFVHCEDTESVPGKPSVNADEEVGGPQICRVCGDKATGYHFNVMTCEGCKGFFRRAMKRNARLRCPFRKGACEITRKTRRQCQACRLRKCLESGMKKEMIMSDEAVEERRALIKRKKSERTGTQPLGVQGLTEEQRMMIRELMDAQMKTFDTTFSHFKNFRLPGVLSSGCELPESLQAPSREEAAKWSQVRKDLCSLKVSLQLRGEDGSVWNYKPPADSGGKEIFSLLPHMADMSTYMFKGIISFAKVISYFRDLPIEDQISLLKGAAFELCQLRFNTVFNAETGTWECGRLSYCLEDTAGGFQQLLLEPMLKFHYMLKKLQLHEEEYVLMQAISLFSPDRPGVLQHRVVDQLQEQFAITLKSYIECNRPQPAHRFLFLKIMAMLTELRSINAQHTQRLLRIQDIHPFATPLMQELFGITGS

[19] = biological target: T3, Proteinase-activated receptor 4 (Homo sapiens) (UniProt Q96RI0); experiment: Displacement of [3H]BMS-986120 from His-tagged human PAR4 expressed in HEK293 cell membranes assessed as dissociation rate constant measured after 2 hrs
T3 sequence (whole entry): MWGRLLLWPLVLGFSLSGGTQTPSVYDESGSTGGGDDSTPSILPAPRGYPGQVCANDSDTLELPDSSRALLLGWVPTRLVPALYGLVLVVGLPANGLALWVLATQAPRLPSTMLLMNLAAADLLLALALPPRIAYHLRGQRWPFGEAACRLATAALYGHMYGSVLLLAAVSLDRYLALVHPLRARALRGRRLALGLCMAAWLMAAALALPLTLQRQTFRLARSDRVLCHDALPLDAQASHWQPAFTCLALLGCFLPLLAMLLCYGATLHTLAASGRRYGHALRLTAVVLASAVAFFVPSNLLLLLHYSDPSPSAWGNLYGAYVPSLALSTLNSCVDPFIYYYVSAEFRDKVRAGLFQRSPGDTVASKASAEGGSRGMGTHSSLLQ

[20] = biological target: CYP450 (isoform not stated) (Homo sapiens, UniProt P04798+P05177+P05181+P08684+P10632+P10635+P11509+P11712+P13584+P20813+P20815+P20853+P24462+P24903+P33260+P33261+P51589+P78329+P98187+Q02928+Q08477+Q16678+Q16696+Q5TCH4+Q6VVX0+Q7Z449+Q8TAV3+Q96SQ9+Q9HB55); experiment: Inhibition of CYP450 in human liver microsomes; assay type: ADME
Cynomolgus monkey [21] = experiment: Antithrombotic activity in cynomolgus monkey electrolytic carotid artery thrombosis assessed as reduction in thrombus weight at 0.4 mg/kg, po administered via gavage measured after 1.5 hrs relative to control; assay type: functional, Macaca fascicularis; set-up: scale not given: the % may be the effect or the level left; method in brief: as §2
[22] = Oral bioavailability in rat at 2 mg/kg; assay type: ADME, organism-based; details: in vivo
Method in brief: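 Rat dosing: iv 0.5 mpk as a 10 min infusion in 25/75 propylene glycol/PEG400 at 2 ml/kg. po 2 mpk in 5/5/90 EtOH/TPGS/PEG300 at 5 mL/kg.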

[23] = Half life in monkey at 2 mg/kg, po or 0.5 mg/kg, iv administered as infusion for 10 mins; assay type: ADME, organism-based, Macaca mulatta; details: rhesus monkey, in vivo; method in brief: as §1
[24] = Oral bioavailability in monkey at 2 mg/kg; assay type: ADME, organism-based, Macaca mulatta; details: rhesus monkey, in vivo; method in brief: as §1
[25] = Half life in mouse liver microsomes; assay type: ADME, Microsome
Cynomolgus monkey [26] = experiment: Antithrombotic activity in cynomolgus monkey electrolytic carotid artery thrombosis assessed as reduction in thrombus weight at 2 mg/kg, po administered via gavage measured after 1.5 hrs relative to control; assay type: functional, Macaca fascicularis; set-up: scale not given: the % may be the effect or the level left; method in brief: as §2
[27] = Protein binding in human plasma; assay type: ADME, cell-free; details: read-out: PPB (converted)
[28] = biological target: T3, Proteinase-activated receptor 4 (Homo sapiens); experiment: Displacement of [3H]BMS-986120 from His-tagged human PAR4 expressed in HEK293 cell membranes assessed as association rate constant
Method in brief: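 HEK293 membranes expressing PAR4. Association kinetics measured; values are mean ± standard deviation, n = 3.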

[29] = Protein binding in mouse plasma; assay type: ADME, cell-free; details: read-out: PPB (converted)

COc1cc(OCc2cccc(OCc3ccccc3)c2)c2cc(-c3cn4nc(OC)sc4n3)oc2c1
half-life [1]: 0.8 h | IC50 [2]: > 30 µM | clearance [3]: 5.2 mL/min/kg | fraction unbound [4]: ≤ 0.002 | inhibition at 10 µM (hERG (KCNH2)): ≤ 10% | half-life [5]: 7 h | clearance [6]: 1.6 mL/min/kg | fraction unbound [7]: < 0.002 | remaining at 10 min [8]: 76% | fraction unbound [9]: 0.002 | clearance [10]: 10 mL/min/kg | bioavailability [11]: 26% | remaining at 10 min [12]: 85% | Activity (Cynomolgus monkey [13]): 38% | half-life [14]: 6.9 h | Activity (Cynomolgus monkey [15]): Dose-dependent effect | half-life [16]: 1.67 h | Activity [17]: Non-Toxic | EC50 [18]: > 50 µM | K [19]: 0.013 min⁻¹ | IC50 [20]: > 40 µM | Activity (Cynomolgus monkey [21]): 9% | bioavailability [22]: 11% | half-life [23]: 6.2 h | bioavailability [24]: 11% | half-life [25]: 2 h | Activity (Cynomolgus monkey [26]): 38% | fraction unbound [27]: 0.004 | K [28]: 66700 M⁻¹ s⁻¹ | fraction unbound [29]: 0.005
